Most compounds without a hit are left out; they make up all but 5.8% or so of the library.
IDH1 mut inh = IDH1 R132H (human) inhibition. O75874. inhibition, % at 10 µM. IDH1 R132H reductase, diaphorase/resazurin fluorescence, 60 min. 70,000 tested, 0.18% active; in the data active = inhibition above about 34%; inconclusive = no clear call, values can overlap the other calls; inactive = below about 11%
Target sequence (O75874 whole entry R132H): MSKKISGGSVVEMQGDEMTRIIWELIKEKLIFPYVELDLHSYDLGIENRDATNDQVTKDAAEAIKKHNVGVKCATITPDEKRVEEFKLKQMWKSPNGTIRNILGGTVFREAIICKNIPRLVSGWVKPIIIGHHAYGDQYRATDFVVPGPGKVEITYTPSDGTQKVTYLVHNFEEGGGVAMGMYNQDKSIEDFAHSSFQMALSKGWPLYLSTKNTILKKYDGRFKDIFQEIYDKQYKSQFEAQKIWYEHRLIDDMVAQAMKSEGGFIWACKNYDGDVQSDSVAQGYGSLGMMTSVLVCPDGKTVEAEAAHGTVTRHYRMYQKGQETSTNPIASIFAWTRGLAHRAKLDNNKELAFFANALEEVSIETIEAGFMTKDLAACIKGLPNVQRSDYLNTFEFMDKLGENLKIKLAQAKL
Pf Dd2 inh = blocks growth of Plasmodium falciparum Dd2 parasites; AID 1159554; P. falciparum Dd2 growth, SYBR Green, 72 h; hits give low values; 94,000 tested, 2.3% active; activity change, % at 10 µM; in the data active = activity change below about -80%; inconclusive = no clear call, values can overlap the other calls
GASC1 inh = blocks human GASC-1 (KDM4C) demethylase activity. Q9H3R0. GST-KDM4C 2-372, H3K9me3 peptide, LANCE TR-FRET. inhibition, % at 12.5 µM. 96,000 tested, 0.15% active. AID 720574;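 active = mean replicate inhibition above about 25%, with at least 55% of replicates also reaching it, limit read from the data, passing the limit was not always enough; inconclusive = only one of those two conditions met; inactive = neither condition met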
Target sequence (Q9H3R0 2-372 limits assumed): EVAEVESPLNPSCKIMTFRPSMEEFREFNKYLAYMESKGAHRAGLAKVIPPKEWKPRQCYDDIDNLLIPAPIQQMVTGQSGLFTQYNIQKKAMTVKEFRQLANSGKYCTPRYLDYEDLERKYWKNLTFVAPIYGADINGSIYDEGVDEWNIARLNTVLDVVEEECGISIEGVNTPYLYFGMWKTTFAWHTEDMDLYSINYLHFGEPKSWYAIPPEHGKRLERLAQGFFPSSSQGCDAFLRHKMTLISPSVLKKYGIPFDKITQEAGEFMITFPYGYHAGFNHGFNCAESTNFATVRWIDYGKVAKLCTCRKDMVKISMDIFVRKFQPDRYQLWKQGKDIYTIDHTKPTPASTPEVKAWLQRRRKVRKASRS
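Material: GST-tagged GASC-1 (JMJD2C) catalytic fragment, aa 2-372. Input: enzyme final amount 10 nM. Medium: HEPES buffer, pH 7.5, plus ascorbate. Reagent: H3K9me3 peptide substrate, Fe(II), 2-oxoglutarate. Doses: single dose. Times: reaction 30 min RT, detection step 1 h RT. Measured by: LANCE TR-FRET. Evaluation: Fall in 671/618 emission ratio as inhibition.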
T cruzi growth-1 = blocks T. cruzi growth in NIH3T3 culture. T. cruzi beta-gal in NIH3T3, GalScreen luminescence, 90 h. inhibition, % at 8.34 µM. 77,000 tested, 5.9% active. AID 624255;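 active = mean inhibition above about 93%, with at least 55% of replicates each passing it, limit read from the data, passing the limit was not always enough; inconclusive = only one of those two conditions holds; inactive = neither condition holds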
T cruzi growth-2 = Trypanosoma cruzi proliferation inhibition. shares compounds with T cruzi growth-1. T. cruzi beta-gal in NIH3T3, GalScreen luminescence, 90 h. inhibition, % at 8.35 µM. 5,600 tested, 72% active. AID 651739;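 active = mean replicate inhibition above about 95% and at least 55% of replicates individually reaching it, limit read from the data; inconclusive = only one of the two criteria is met; inactive = neither criterion is met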
T cruzi growth-3 = inhibitors of T. cruzi proliferation | shares compounds with T cruzi growth-1 | T. cruzi beta-gal in NIH3T3, GalScreen luminescence, 90 h | inhibition, % at 2.09 µM | 5,600 tested, 21% active;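 active = mean inhibition above about 95%, with at least 55% of replicates also reaching it, limit read from the data; inconclusive = meets just one of the two conditions; inactive = meets neither condition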
NIH3T3 tox = NIH/3T3 (mouse) viability loss. shares compounds with T cruzi growth-1. cytotoxicity (signal decrease), % at 8.35 µM. 5,600 tested, 14% active. NIH/3T3 viability, CellTiter-Glo ATP luminescence, 90 h;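 active = mean signal decrease across replicates above about 35% based on untreated-well scatter, with enough replicates individually passing, limit read from the data; inconclusive = no rule stated though some were filed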
NIH3T3 tox 2 = cytotoxicity in mouse NIH/3T3 fibroblasts; shares compounds with T cruzi growth-1; NIH/3T3 viability, CellTiter-Glo ATP luminescence, 90 h; inhibition, % at 24.9 µM; 5,600 tested, 56% active; AID 651744;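 active = mean loss of cell viability signal at or above a set limit, and enough replicates individually reaching it; inconclusive = meets only the mean limit or only the replicate share; inactive = meets neither condition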
Each line names hits and unclear results; the compound was inactive in the other large screens (follow-up assays come after a bar, where shown); ! = a repeat was not active.

C[C@@H]1CN([C@H](C)CO)C(=O)CCCn2nncc2CO[C@H]1CN(C)Cc1ccc(C(=O)Nc2ccccc2N)cc1	T cruzi growth-1 109 (no result: IDH1 mut inh) | T cruzi growth-2 101 | T cruzi growth-3 inactive | NIH3T3 tox inactive | NIH3T3 tox 2 31
Cc1ccc2ccc(C(Nc3ccccn3)c3ccc(C(C)C)cc3)c(O)c2n1 (configuration not stated)	none (no result: Pf Dd2 inh, GASC1 inh, T cruzi growth-1)
C[C@@H]1CN([C@@H](C)CO)S(=O)(=O)c2ccc(C#CC3CCCCC3)cc2O[C@@H]1CN(C)Cc1cccnc1	T cruzi growth-1 102! (no result: IDH1 mut inh) | T cruzi growth-2 113 | T cruzi growth-3 inactive | NIH3T3 tox 51 | NIH3T3 tox 2 105
CCCNC(=O)N[C@@H]1CC[C@@H](CC(=O)N2CCN(C)CC2)O[C@@H]1CO	none
COc1ccc(NC(=O)Nc2ccc3c(c2)CC(=O)N([C@H](C)CO)C[C@H](C)[C@@H](CN(C)Cc2ccc(C(=O)Nc4ccccc4N)cc2)O3)cc1	none (no result: T cruzi growth-1)
O=C(NC1CCCC1)[C@H]1[C@H](CO)[C@H]2Cn3c(ccc(-c4ccccc4)c3=O)[C@@H]1N2CC1CC1	none (no result: IDH1 mut inh, T cruzi growth-1)
COc1cccc(NC(=O)N(C)C[C@@H]2Oc3ncc(C#Cc4ccc(F)cc4)cc3C(=O)N([C@H](C)CO)C[C@@H]2C)c1	T cruzi growth-1 103.8 (no result: IDH1 mut inh) | T cruzi growth-2 98.3 | T cruzi growth-3 inactive | NIH3T3 tox inactive | NIH3T3 tox 2 81.1
C[C@@H]1CN([C@H](C)CO)C(=O)c2c(c3ccccc3n2C)-c2ccccc2CO[C@@H]1CN(C)S(=O)(=O)c1ccccc1	none (no result: IDH1 mut inh)
C[C@H](CO)N1C[C@H](C)[C@H](CN(C)Cc2ccc(Cl)c(Cl)c2)Oc2c(NC(=O)Nc3ccc4c(c3)OCO4)cccc2C1=O	T cruzi growth-1 inconclusive (no result: IDH1 mut inh) | T cruzi growth-2 101 | T cruzi growth-3 inactive | NIH3T3 tox inactive | NIH3T3 tox 2 27
O=C(C1CCCC1)N1[C@H](CO)[C@@H]2c3ccccc3NC[C@@H]21	none (no result: IDH1 mut inh, T cruzi growth-1)
C[C@@H](O)C#Cc1ccc([C@H]2[C@H](CO)N3CCCCN(C(=O)c4cccc(F)c4)C[C@@H]23)cc1	T cruzi growth-1 97 (no result: IDH1 mut inh) | T cruzi growth-2 107 | T cruzi growth-3 inactive | NIH3T3 tox inactive | NIH3T3 tox 2 50
Cc1ccc(S(=O)(=O)N(C)C[C@H]2OCCCC[C@@H](C)Oc3ccc(NC(=O)c4ccccc4)cc3C(=O)N([C@@H](C)CO)C[C@@H]2C)cc1	Pf Dd2 inh inconclusive (no result: IDH1 mut inh)
C[C@@H]1CN([C@@H](C)CO)C(=O)c2cccc(NC(=O)Nc3ccc(F)cc3)c2O[C@H]1CN(C)Cc1ccc(Oc2ccccc2)cc1	T cruzi growth-1 inconclusive | T cruzi growth-2 96 | T cruzi growth-3 inactive | NIH3T3 tox inactive | NIH3T3 tox 2 55
COc1cccc(C#Cc2cnc3c(c2)C(=O)N([C@H](C)CO)C[C@H](C)[C@H](CN(C)C(=O)C2CCOCC2)O3)c1	none (no result: T cruzi growth-1)
COCC(=O)Nc1ccc2c(c1)C(=O)N(C)[C@H]1CC[C@@H](CC(=O)NC3CCCC3)O[C@@H]1CO2	none (no result: IDH1 mut inh)
CN1c2ccc(-c3ccc(F)cc3)cc2[C@@H]2[C@@H](CCN2C(=O)C2CCOCC2)[C@@H]1CO	T cruzi growth-1 98 (no result: IDH1 mut inh) | T cruzi growth-2 106 | T cruzi growth-3 inactive | NIH3T3 tox inactive | NIH3T3 tox 2 inactive
COc1cccc(-c2ccc([C@@H]3[C@H](CO)N4CCCCN(C(=O)NC(C)C)C[C@@H]34)cc2)c1	T cruzi growth-1 102 (no result: IDH1 mut inh) | T cruzi growth-2 105 | T cruzi growth-3 inactive | NIH3T3 tox inactive | NIH3T3 tox 2 48
Cc1ccc(S(=O)(=O)Nc2ccc3c(c2)C(=O)N([C@H](C)CO)C[C@@H](C)[C@@H](CN(C)Cc2ccc4c(c2)OCO4)OCCCC[C@@H](C)O3)cc1	T cruzi growth-1 inconclusive | T cruzi growth-2 105.4 | T cruzi growth-3 inactive | NIH3T3 tox inactive | NIH3T3 tox 2 102.0
C[C@@H]1CN([C@H](C)CO)C(=O)c2cc(NC(=O)C3CCCCC3)ccc2O[C@@H](C)CCCCO[C@H]1CN(C)C(=O)c1ccccc1	none
COc1ccccc1S(=O)(=O)N(C)C[C@H]1Oc2cc(/C=C/c3ccccc3)ccc2S(=O)(=O)N([C@H](C)CO)C[C@@H]1C	Pf Dd2 inh -88, GASC1 inh 38, T cruzi growth-1 131 | T cruzi growth-2 106 | T cruzi growth-3 97 | NIH3T3 tox inactive | NIH3T3 tox 2 25
COc1cccc(NC(=O)N(C)C[C@H]2Oc3ncc(C#Cc4ccc(F)cc4)cc3C(=O)N([C@H](C)CO)C[C@@H]2C)c1	none
C[C@H]1CN([C@@H](C)CO)C(=O)c2cc(NC(=O)CCCN(C)C)ccc2O[C@@H]1CN(C)S(C)(=O)=O	T cruzi growth-1 104.2 | T cruzi growth-2 inactive | T cruzi growth-3 inactive | NIH3T3 tox inactive | NIH3T3 tox 2 inactive
O=C(Nc1ccccc1F)N1CCCCN2[C@H](CO)[C@@H](c3ccc(/C=C/c4ccccc4)cc3)[C@@H]2C1	T cruzi growth-1 112 (no result: IDH1 mut inh) | T cruzi growth-2 98 | T cruzi growth-3 101 | NIH3T3 tox inactive | NIH3T3 tox 2 105
C/C=C/c1ccc2c(c1)O[C@@H](CN(C)S(=O)(=O)c1ccccc1OC)[C@H](C)CN([C@@H](C)CO)S2(=O)=O	T cruzi growth-1 116 | T cruzi growth-2 107 | T cruzi growth-3 inactive | NIH3T3 tox 44 | NIH3T3 tox 2 56
COc1ccc(-c2ccc([C@@H]3[C@H](CO)N4CCCCN(C(=O)NC(C)C)C[C@@H]34)cc2)cc1	T cruzi growth-1 109 (no result: IDH1 mut inh) | T cruzi growth-2 108 | T cruzi growth-3 inactive | NIH3T3 tox inactive | NIH3T3 tox 2 45
CCCC#Cc1ccc2c(c1)O[C@@H](CN(C)C(=O)Nc1ccc(OC)cc1)[C@H](C)CN([C@@H](C)CO)S2(=O)=O	none (no result: IDH1 mut inh)
O=C(Nc1nccs1)[C@H]1[C@H](CO)[C@H]2Cn3c(cccc3=O)[C@H]2N1C(=O)C1CC1	none (no result: IDH1 mut inh, Pf Dd2 inh)
O=C(NCC1CC1)[C@@H]1[C@@H](CO)[C@@H]2Cn3c(ccc(-c4cccc(F)c4)c3=O)[C@@H]2N1CC1CCOCC1	none (no result: IDH1 mut inh, Pf Dd2 inh)
Cc1noc(C)c1NC(=O)Nc1ccc2c(c1)C(=O)N([C@@H](C)CO)C[C@@H](C)[C@@H](CN(C)S(=O)(=O)c1ccccc1)O2	none
COc1ccc(S(=O)(=O)Nc2ccc3c(c2)C(=O)N([C@@H](C)CO)C[C@@H](C)[C@H](CN(C)Cc2ccc4c(c2)OCO4)OCCCC[C@H](C)O3)cc1	T cruzi growth-1 100.0 | T cruzi growth-2 109.4 | T cruzi growth-3 inactive | NIH3T3 tox inactive | NIH3T3 tox 2 65.5

Bioassay records: PubChem BioAssay, Broad Institute
